# Results from ChEMBL document CHEMBL1240350, “In vitro activity of CEM-101 against Streptococcus pneumoniae and Streptococcus pyogenes with defined macrolide resistance mechanisms” (Antimicrob Agents Chemother, 2010).
# Assays:
# Streptococcus pneumoniae [1] = assay: Antibacterial activity against penicillin-intermediate Streptococcus pneumoniae after overnight incubation by agar dilution method; format: functional
# Procedure, shortened: (§1)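 Agar dilution on Mueller-Hinton agar supplemented with 5% sheep blood, inoculum 10^4 CFU/spot, read after overnight incubation at 35°C in ambient air. Clinical isolates with defined genotypes; S. pneumoniae ATCC 49619 quality control strain included in each run. MIC50/MIC90 are MICs inhibiting 50% and 90% of isolates.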
# Streptococcus pneumoniae [2] = assay: Antibacterial activity against Streptococcus pneumoniae harboring erm(B) gene after overnight incubation by agar dilution method; format: functional
# Procedure, shortened: (§2)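 Clinical isolates collected 1998–2008, with macrolide-resistance genes confirmed by PCR. MICs by agar dilution on Mueller-Hinton agar with 5% sheep blood. Inoculum 10^4 CFU/spot, incubated overnight at 35°C in ambient air. S. pneumoniae ATCC 49619 was the quality-control strain in every run.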
# Streptococcus pneumoniae [3] = assay: Antibacterial activity against quinolone-susceptible Streptococcus pneumoniae after overnight incubation by agar dilution method; format: functional
# Procedure, shortened: (§3)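 Agar dilution on Mueller-Hinton agar supplemented with 5% sheep blood. Inoculum 10^4 CFU/spot, incubated overnight at 35°C in ambient air. Test strains were clinical pneumococcal isolates. S. pneumoniae ATCC 49619 was included as the quality control strain in each run. MIC range, MIC50 and MIC90 were reported for each susceptibility category.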
# Streptococcus pneumoniae [4] = assay: Antibacterial activity against quinolone-resistant Streptococcus pneumoniae after overnight incubation by agar dilution method; format: functional; procedure, shortened: as §3
# Streptococcus pneumoniae [5] = assay: Antibacterial activity against macrolide-resistant Streptococcus pneumoniae harboring mef(A) gene after overnight incubation by agar dilution method; format: functional
# Procedure, shortened: (§4)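 Agar dilution MICs on Mueller-Hinton agar with 5% sheep blood. Inoculum 10^4 CFU/spot, incubated overnight at 35°C in ambient air. Clinical S. pneumoniae or group A streptococcal isolates; resistance genotypes (erm(B), erm(A), mef(A)/mef(E)) were assigned by PCR. S. pneumoniae ATCC 49619 served as QC strain in each run. Range, MIC50 and MIC90 reported per phenotype group.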
# Streptococcus pneumoniae [6] = assay: Antibacterial activity against macrolide-resistant Streptococcus pneumoniae harboring erm(B) and mef(A) gene after overnight incubation by agar dilution method; format: functional; procedure, shortened: as §4
# Streptococcus pneumoniae [7] = assay: Antibacterial activity against macrolide-resistant Streptococcus pneumoniae harboring mutation in L4 ribosomal protein after overnight incubation by agar dilution method; format: functional; procedure, shortened: as §4
# Streptococcus pyogenes [8] = assay: Antibacterial activity against macrolide-susceptible Streptococcus pyogenes after overnight incubation by agar dilution method; format: functional; procedure, shortened: as §1
# Streptococcus pyogenes [9] = assay: Antibacterial activity against Streptococcus pyogenes harboring erm(A) gene after overnight incubation by agar dilution method; format: functional; procedure, shortened: as §2
# Streptococcus pyogenes [10] = assay: Antibacterial activity against Streptococcus pyogenes harboring mutation in L4 ribosomal protein after overnight incubation by agar dilution method; format: functional; procedure, shortened: as §2
# Streptococcus pyogenes [11] = assay: Antibacterial activity against macrolide-resistant Streptococcus pyogenes harboring mef(A) gene after overnight incubation by agar dilution method; format: functional; procedure, shortened: as §4
# Streptococcus pyogenes [12] = assay: Antibacterial activity against macrolide-resistant Streptococcus pyogenes harboring erm(A) gene after overnight incubation by agar dilution method; format: functional; procedure, shortened: as §4
# Streptococcus pneumoniae [13] = assay: Antibacterial activity against macrolide-susceptible Streptococcus pneumoniae 1077 after overnight incubation by agar dilution method; format: functional
# Streptococcus pneumoniae [14] = assay: Antibacterial activity against macrolide-susceptible Streptococcus pneumoniae 1077 after 49 passages and 10 compound-free subculturing by retest method; format: functional
# Streptococcus pneumoniae [15] = assay: Antibacterial activity against macrolide-resistant Streptococcus pneumoniae 1076 harboring erm(B) and mef(A) gene after 14 passages and 10 compound-free subculturing by retest method; format: functional
# Procedure, shortened: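 Multistep selection by daily serial passage in subinhibitory drug concentrations. Medium was cation-adjusted Mueller-Hinton broth plus 5% lysed horse blood. Each day the next inoculum came from the tube 1–2 dilutions below the MIC whose turbidity matched the growth control, for up to 50 days. Clone MICs by CLSI macrodilution; identity to the parent confirmed by SmaI PFGE.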
# Streptococcus pneumoniae [16] = assay: Antibacterial activity against macrolide-resistant Streptococcus pneumoniae 2686 harboring mutation in L4 ribosomal protein after 14 passages and 10 compound-free subculturing by retest method; format: functional
# Streptococcus pneumoniae [17] = assay: Antibacterial activity against macrolide-resistant Streptococcus pneumoniae 2686 harboring mutation in L4 ribosomal protein after 25 passages and 10 compound-free subculturing by retest method; format: functional
# Streptococcus pneumoniae [18] = assay: Antibacterial activity against macrolide-susceptible Streptococcus pneumoniae 7127 harboring S20N mutation in L4 ribosomal protein and A105V mutation in L22 ribosomal protein after 15 passages and 10 compound-free subculturing by retest method; format: functional
# Streptococcus pneumoniae [19] = assay: Antibacterial activity against macrolide-susceptible Streptococcus pneumoniae 7127 harboring S20N mutation in L4 ribosomal protein and A105V mutation in L22 ribosomal protein after 43 passages and 10 compound-free subculturing by retest method; format: functional
# Streptococcus pneumoniae [20] = assay: Antibacterial activity against macrolide-resistant Streptococcus pneumoniae 3009 harboring mutation in 23S rRNA after 20 passages and 10 compound-free subculturing by retest method; format: functional
# Streptococcus pneumoniae [21] = assay: Antibacterial activity against macrolide-resistant Streptococcus pneumoniae 1076 harboring erm(B) and mef(A) gene after overnight incubation by agar dilution method; format: functional
# Streptococcus pneumoniae [22] = assay: Antibacterial activity against macrolide-resistant Streptococcus pneumoniae 1635 harboring erm(A) gene after overnight incubation by agar dilution method; format: functional
# Streptococcus pneumoniae [23] = assay: Antibacterial activity against macrolide-resistant Streptococcus pneumoniae 3009 harboring mutation in 23S rRNA after overnight incubation by agar dilution method; format: functional
# Streptococcus pyogenes [24] = assay: Antibacterial activity against macrolide-susceptible Streptococcus pyogenes 2132 after 28 passages and 10 compound-free subculturing by retest method
# Streptococcus pyogenes [25] = assay: Antibacterial activity against macrolide-resistant Streptococcus pyogenes 2368 harboring erm(B) gene after overnight incubation by agar dilution method
# Streptococcus pyogenes [26] = assay: Antibacterial activity against macrolide-resistant Streptococcus pyogenes 2094 harboring erm(A) gene after overnight incubation by agar dilution method
# Streptococcus pyogenes [27] = assay: Antibacterial activity against macrolide-susceptible Streptococcus pyogenes 2132 after 50 passages following overnight incubation by agar dilution method
# Streptococcus pyogenes [28] = assay: Antibacterial activity against macrolide-resistant Streptococcus pyogenes 2368 harboring erm(B) gene after 6 passages and 10 compound-free subculturing by retest method
# Streptococcus pyogenes [29] = assay: Antibacterial activity against macrolide-resistant Streptococcus pyogenes 2011 harboring mef(A) gene after 50 passages following overnight incubation by agar dilution method
# Streptococcus pyogenes [30] = assay: Antibacterial activity against macrolide-resistant Streptococcus pyogenes 237 harboring mutation in L4 ribosomal protein after 20 passages and 10 compound-free subculturing by retest method
# Streptococcus pyogenes [31] = assay: Antibacterial activity against macrolide-resistant Streptococcus pyogenes 237 harboring mutation in L4 ribosomal protein after 43 passages and 10 compound-free subculturing by retest method
# Streptococcus pyogenes [32] = assay: Antibacterial activity against macrolide-resistant Streptococcus pyogenes 237 harboring mutation in L4 ribosomal protein after 50 passages following overnight incubation by agar dilution method
SMILES,MIC50 (Streptococcus pneumoniae [1]),MIC90 (Streptococcus pneumoniae [1]),MIC50 (Streptococcus pneumoniae [2]),MIC50 (Streptococcus pneumoniae [3]),MIC90 (Streptococcus pneumoniae [3]),MIC50 (Streptococcus pneumoniae [4]),MIC50 (Streptococcus pneumoniae [5]),MIC90 (Streptococcus pneumoniae [5]),MIC50 (Streptococcus pneumoniae [6]),MIC50 (Streptococcus pneumoniae [7]),MIC90 (Streptococcus pneumoniae [7]),MIC50 (Streptococcus pyogenes [8]),MIC90 (Streptococcus pyogenes [8]),MIC50 (Streptococcus pyogenes [9]),MIC90 (Streptococcus pyogenes [9]),MIC (Streptococcus pyogenes [10]),MIC50 (Streptococcus pyogenes [11]),MIC90 (Streptococcus pyogenes [11]),MIC50 (Streptococcus pyogenes [12]),MIC90 (Streptococcus pyogenes [12]),other results
CCC[C@@H]1C[C@@H](C(=O)N[C@@H]([C@H]2O[C@H](SC)[C@H](O)[C@@H](O)[C@H]2O)[C@H](C)Cl)N(C)C1 [CLINDAMYCIN],0.125 µg/mL,> 64 µg/mL,> 64 µg/mL,0.06 µg/mL,> 64 µg/mL,0.03 µg/mL,0.06 µg/mL,0.06 µg/mL,0.06 µg/mL,0.06 µg/mL,0.125 µg/mL,0.06 µg/mL,0.06 µg/mL,0.125 µg/mL,0.25 µg/mL,0.06 µg/mL,0.06 µg/mL,0.125 µg/mL,0.125 µg/mL,0.25 µg/mL,MIC90 (Streptococcus pneumoniae [4]): 64 µg/mL; MIC (Streptococcus pneumoniae [13]): 0.016 µg/mL; MIC (Streptococcus pneumoniae [14]): 8 µg/mL; MIC (Streptococcus pneumoniae [15]): > 64 µg/mL; MIC (Streptococcus pneumoniae [16]): 0.03 µg/mL; MIC (Streptococcus pneumoniae [17]): 0.03 µg/mL; MIC (Streptococcus pneumoniae [18]): 1 µg/mL; MIC (Streptococcus pneumoniae [19]): 0.25 µg/mL; MIC (Streptococcus pneumoniae [20]): 1 µg/mL; MIC (Streptococcus pneumoniae [21]): 64 µg/mL; MIC (Streptococcus pneumoniae [22]): 0.06 µg/mL; MIC (Streptococcus pneumoniae [23]): 1 µg/mL; MIC (Streptococcus pyogenes [24]): 0.03 µg/mL; MIC (Streptococcus pyogenes [25]): > 64 µg/mL; MIC (Streptococcus pyogenes [26]): 0.06 µg/mL; MIC (Streptococcus pyogenes [27]): 0.06 µg/mL; MIC (Streptococcus pyogenes [28]): > 64 µg/mL; MIC (Streptococcus pyogenes [29]): 0.06 µg/mL; MIC (Streptococcus pyogenes [30]): 0.03 µg/mL; MIC (Streptococcus pyogenes [31]): 1 µg/mL
CC[C@H]1OC(=O)[C@H](C)[C@@H](O[C@H]2C[C@@](C)(OC)[C@@H](O)[C@H](C)O2)[C@H](C)[C@@H](O[C@@H]2O[C@H](C)C[C@H](N(C)C)[C@H]2O)[C@](C)(OC)C[C@@H](C)C(=O)[C@H](C)[C@@H](O)[C@]1(C)O [CLARITHROMYCIN],16 µg/mL,> 64 µg/mL,> 64 µg/mL,16 µg/mL,> 64 µg/mL,0.03 µg/mL,2 µg/mL,4 µg/mL,> 64 µg/mL,16 µg/mL,32 µg/mL,0.03 µg/mL,0.06 µg/mL,2 µg/mL,> 64 µg/mL,1 µg/mL,4 µg/mL,8 µg/mL,2 µg/mL,> 64 µg/mL,MIC (Streptococcus pneumoniae [13]): 0.016 µg/mL; MIC (Streptococcus pneumoniae [14]): > 64 µg/mL; MIC (Streptococcus pneumoniae [15]): > 64 µg/mL; MIC (Streptococcus pneumoniae [16]): > 64 µg/mL; MIC (Streptococcus pneumoniae [17]): 16 µg/mL; MIC (Streptococcus pneumoniae [18]): 16 µg/mL; MIC (Streptococcus pneumoniae [19]): 0.016 µg/mL; MIC (Streptococcus pneumoniae [20]): > 64 µg/mL; MIC (Streptococcus pneumoniae [21]): > 64 µg/mL; MIC (Streptococcus pneumoniae [22]): 0.5 µg/mL; MIC (Streptococcus pneumoniae [23]): 16 µg/mL; MIC (Streptococcus pyogenes [24]): 0.25 µg/mL; MIC (Streptococcus pyogenes [25]): > 64 µg/mL; MIC (Streptococcus pyogenes [26]): 0.5 µg/mL; MIC (Streptococcus pyogenes [27]): 0.016 µg/mL; MIC (Streptococcus pyogenes [28]): > 64 µg/mL; MIC (Streptococcus pyogenes [29]): 8 µg/mL; MIC (Streptococcus pyogenes [30]): 1 µg/mL; MIC (Streptococcus pyogenes [31]): 0.5 µg/mL; MIC (Streptococcus pyogenes [32]): 1 µg/mL
